# Screening data (PubChem)
# CHRM5 agonist: human M5 muscarinic receptor agonists, primary screen, CHO-K1 cells, Fluo-8 calcium fluorescence; Muscarinic acetylcholine receptor M5 (Homo sapiens), P08912; CHO-K1 hM5 cells; 0% DMSO wells, 100% maximal acetylcholine response; activation, % at 3 µM; actives 0.19% (n = 360,000); AID 624037, 2012;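 active = activation above the run's mean over test compounds plus 3 SD, cut at about 23% in these data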;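 note: signal is peak over basal fluorescence ratio across the kinetic read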
# Target sequence (P08912 whole entry, looked up): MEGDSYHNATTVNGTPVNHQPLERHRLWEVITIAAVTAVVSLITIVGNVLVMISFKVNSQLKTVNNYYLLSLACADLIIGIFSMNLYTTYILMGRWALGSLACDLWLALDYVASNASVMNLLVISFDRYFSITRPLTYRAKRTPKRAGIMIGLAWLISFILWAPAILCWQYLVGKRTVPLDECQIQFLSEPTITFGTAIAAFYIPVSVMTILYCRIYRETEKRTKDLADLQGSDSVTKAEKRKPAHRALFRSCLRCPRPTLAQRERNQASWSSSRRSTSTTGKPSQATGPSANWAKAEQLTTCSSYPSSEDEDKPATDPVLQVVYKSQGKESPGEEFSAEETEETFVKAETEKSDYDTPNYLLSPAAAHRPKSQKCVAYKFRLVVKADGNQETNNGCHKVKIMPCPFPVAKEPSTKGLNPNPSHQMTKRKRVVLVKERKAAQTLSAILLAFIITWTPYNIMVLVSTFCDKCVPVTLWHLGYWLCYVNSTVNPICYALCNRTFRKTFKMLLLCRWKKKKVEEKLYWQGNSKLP
# M4 antag: human M4 muscarinic receptor antagonists, primary screen, CHO cells, Fluo-8 calcium fluorescence | Muscarinic acetylcholine receptor M4 (Homo sapiens), P08173 | CHO-hM4 cells, ACh EC80 | inhibition, % at 3 µM | actives 0.73% (n = 360,000) | AID 624125, 2012;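 active = inhibition above its plate's cutoff, the mean inhibition of sample wells plus 3 SD, cut at about 27% in these data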;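 note: 0% = acetylcholine EC80 with DMSO and 100% = DMSO without agonist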
# M5 antag: human M5 muscarinic receptor antagonists, primary screen, CHO cells, Fluo-8 calcium fluorescence; Muscarinic acetylcholine receptor M5 (Homo sapiens), P08912; CHO-hM5 cells, ACh EC80; inhibition, % at 3 µM; actives 0.59% (n = 360,000); AID 624040, 2012;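 active = inhibition above a per-plate cutoff, the mean of that plate's test compounds plus 3 SD, cut at about 27% in these data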;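 note: 0% = acetylcholine EC80 with DMSO and 100% = DMSO without agonist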
# CHRM5 PAM: human M5 muscarinic receptor positive allosteric modulators, primary screen, CHO-K1 cells, Fluo-8 calcium fluorescence. activation, % at 3 µM. Muscarinic acetylcholine receptor M5 (Homo sapiens), P08912. CHO-K1 hM5, ACh EC20 PAM; 0% = ACh EC20, 100% = ACh EC100. AID 624038, 2012. actives 0.3% (n = 360,000);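 active = activation above the run cutoff, the mean activation of all test compounds plus 3 SD, cut at about 18% in these data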
#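 system = human M5 receptor in CHO-K1 cells | reagent = EC20 acetylcholine as agonist stimulus | compound dosing = single-point, 3 µM nominal | incubation = Fluo-8 loading 80 min at 37 °C plus 30 min room temperature | detection = Fluo-8 calcium dye fluorescence, kinetic read | benchmarks = low control EC20 acetylcholine (0%), high control EC100 acetylcholine (100%)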
# M4 PAM: human M4 muscarinic receptor positive allosteric modulators, primary screen, CHO-K1 cells, Fluo-8 calcium fluorescence | AID 624126, 2012 | activation, % at 3 µM | actives 0.4% (n = 360,000) | CHO-K1 hM4/Gqi5, ACh EC20; 0% = ACh EC20, 100% = maximal ACh | Muscarinic acetylcholine receptor M4 (Homo sapiens), P08173;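 active = activation above its plate's cutoff, the mean activation of sample wells plus 3 SD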
# M4 ag: human M4 muscarinic receptor agonists, primary screen, CHO-K1 cells, Fluo-8 calcium fluorescence; Muscarinic acetylcholine receptor M4 (Homo sapiens), P08173; CHO-K1 hM4/Gqi5; vehicle 0%, full acetylcholine response 100%; activation, % at 3 µM; actives 0.14% (n = 360,000); AID 624127, 2012;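 active = activation above the run mean over all test wells plus 3 SD, cut at about 32% in these data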;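 note: peak over basal fluorescence ratio per well then scaled between controls; 0% = DMSO wells and 100% = acetylcholine at EC100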
# * marks the source's active call; other numbers are inactive results; ! = not active in a repeat. In the library only some 1.8% were active in any assay of this set; here they are far more common.
SMILES,CHRM5 agonist,M4 antag,M5 antag,CHRM5 PAM,M4 PAM,M4 ag
CCOC(=O)C1=C[C@@H](CC)N(S(=O)(=O)c2ccc(C)cc2)[C@H]1c1cccs1,-4,1,8,-10,-9,-2
CN(C)c1ccc(CC(=O)N2CCCC(c3cc(C(=O)Nc4ccc(F)c(Cl)c4)no3)C2)cc1 (stereo not given),3,28*,17,-12,-13,16
CN1CCN(c2nc(-c3cccc([N+](=O)[O-])c3)nc3ccccc23)CC1,-3,-13,5,-1,-4,5
COc1ccccc1NC(=O)c1cc2cc(Br)ccc2cc1O,6,28*,37*,-18,-19,33*
O=C1CC(=C(c2ccccc2)c2ccccc2)C(=O)N1CCN1CCN(c2cccc(Cl)c2)CC1,-1,17,-2,-1,9,1
COc1ccc(CC2(CO)CCN(CC3=Cc4cc(Cl)ccc4OC3)CC2)cc1,-1,29*,25,-15,-20,16
COc1ccc(-c2cn3cccnc3n2)cc1F,0,8,-5,18*,1,0
Cc1nnc(SCC(=O)c2cc(C)n(-c3ccc4c(c3)OCO4)c2C)s1,-1,13,27*,-11,-22,11
Cc1ccc(S(=O)(=O)N2C[C@H]3C(=O)C[C@@H](c4ccccc4F)N(S(=O)(=O)c4ccc(C)cc4)[C@H]3C[C@H]2c2ccccc2F)cc1,2,-15,-10,14,5,3
Cc1sc2ncnc(N3CCC(C(=O)Nc4ccc(Cl)cc4Cl)CC3)c2c1C,0,0,0,5,38*,13
COc1cc(OC)c(-c2c3cc(O)c(=O)cc-3oc3cc(O)c(O)cc23)cc1OC,326*,52*,54*,-20,-17,212*
CNC[C@@H]1Oc2cc(Br)ccc2S(=O)(=O)N([C@@H](C)CO)C[C@H]1C,3,-14,-7,2,5,2
Cc1cc(C)n(/N=C/c2ccccc2O)c(=O)c1,3,9,-19,25*,10,1
Nc1nc(Nc2ccccc2)sc1C(=O)c1ccccc1,33*,-19,-1,9,12*,13
O=c1c2c(nc3nc(CCc4ccccc4)[nH]n13)CCC2,-4,-12,-6,22*,7,-1
CN(C)CCNc1nc(-c2ccccc2F)c2sccc2n1,-9,21,40*,-34,-11,2
CCc1cc2c(-c3ccccc3)cc(=O)oc2cc1OC(C)C(=O)NCC1CCC(C(=O)O)CC1 (stereo not given),3,-14,-6,9,13,-1
CC1(c2ccc(Cl)cc2)NC(=O)N(CC(=O)N2CCc3ccccc32)C1=O (stereo not given),40*,-7,7,-3,-1,38*
COc1ccc(/C=C/C(=O)O)cc1S(=O)(=O)NCc1ccco1,8,2,-1,25*,0,0
CC(=O)OCC(=O)[C@@]1(O)CC[C@H]2[C@@H]3CCC4=CC(=O)C=C[C@]4(C)[C@H]3[C@@H](O)C[C@@]21C,2,-1,-4,2,3,1
Cc1c(N2C(=O)/C(=C/c3ccc(N(C)C)cc3)N(C)C2=S)c(=O)n(-c2ccccc2)n1C,34*,3,20,-18,-1,4
CCOC(=O)C1CCCN(C(=O)COc2ccc(C(C)(C)C)cc2)CC1 (stereo not given),1,-3,0,-6,-5,6
COc1ccc(N2C(=O)CC(Cc3ccccc3)C2=O)cc1 (stereo not given),-2,4,-2,1,5,2
COc1ccc(CCC(C)NC2C3CC4CC(C3)CC2C4)cc1 (stereo not given),-8,66*,21,-16,-34,7
CCn1c(SCC(=O)NC2CC2)nnc1C(C)Oc1ccccc1 (stereo not given),-2,0,2,2,1,1
SMILES,CHRM5 agonist,M4 antag,M5 antag,CHRM5 PAM,M4 PAM,M4 ag
CC(C)(C)c1ccc(Cn2nc(CC(=O)O)c3ccccc3c2=O)cc1,3,-6,-22,21*,12,0
COc1cc(C=O)ccc1OC(=O)c1cccnc1,-2,-8,30*,-14,0,1
CCOC(=O)C1=C(COC(=O)CNS(=O)(=O)c2ccc(NC(C)=O)cc2)NC(=O)NC1C (stereo not given),2,-5,7,0,22*,2
Cc1ccc(C(O)c2ncc(-c3ccc(Cl)cc3)[nH]2)cc1 (stereo not given),1,-5,5,-2,-3,1
S=C(NCC1(c2ccccc2)CCCC1)Nc1ccccc1,-8,-6,13,-22,-16,9
CCN(CC)CCNC(=O)C12CC3CC(C)(CC(C)(C3)C1)C2,-7,15,9,-13,-13,2
COc1ccccc1CNc1nc(NCc2ccccc2OC)c2sccc2n1,3,11,25,-14,-10,12
O=C(NCc1ccccc1)C(=O)c1cn(CC(=O)N2CCOCC2)c2ccccc12,1,-3,1,4,1,2
CCOC(=O)C1=C(C)N(CCO)C(=O)NC1c1ccccc1 (stereo not given),1,-6,-2,20*,9,0
COC(=O)c1cc(CNC(=O)Cc2ccsc2)ccc1OC,-2,98*,10,-3,-22,-1
COc1cc(C(O)c2nc(-c3ccc(N(C)C)cc3)cs2)ccc1F (stereo not given),8,9,5,-11,-12,41*
C#CCOC(=O)CCCC(=O)NCCCCCCCC,9,-12,0,27*,12,1
CCOc1ccc(CCNC(=O)Cn2cccc2C(=O)c2ccccc2)cc1OCC,-3,12,11,-1,-6,0
COc1ccc(CC(=O)Nc2sccc2C#N)cc1S(=O)(=O)N1CCOCC1,2,-1,2,-2,-1,3
O=C(O)C(c1ccccc1)N1C(=O)/C(=C\c2ccc(O)c(O)c2)SC1=S (stereo not given),17,15,2,-7,-23,35*
Cc1cc(C)n(-c2nc(Nc3ccccc3C(F)(F)F)nc(-n3nc(C)cc3C)n2)n1,1,15,30*,-16,-11,28
CN(C)S(=O)(=O)c1cc(C(=O)NCc2ccccc2)c(Cl)cc1Cl,2,3,-3,4,4,2
Cc1noc(C)c1NC(=O)N(C)C[C@@H]1OCc2cn(nn2)CCCC(=O)N([C@H](C)CO)C[C@H]1C,2,-1,-1,-5,4,0
C1=CC2CC1CC2CN1CCN(c2ccccc2)CC1 (stereo not given),-12,21,6,-5,-16,2
O=C1c2ccccc2CCc2ccccc21,-3,-6,8,2,6,-1
